T1: Ectonucleoside triphosphate diphosphohydrolase 1 (Bos taurus, UniProt O18956)
T1 sequence (O18956 whole entry): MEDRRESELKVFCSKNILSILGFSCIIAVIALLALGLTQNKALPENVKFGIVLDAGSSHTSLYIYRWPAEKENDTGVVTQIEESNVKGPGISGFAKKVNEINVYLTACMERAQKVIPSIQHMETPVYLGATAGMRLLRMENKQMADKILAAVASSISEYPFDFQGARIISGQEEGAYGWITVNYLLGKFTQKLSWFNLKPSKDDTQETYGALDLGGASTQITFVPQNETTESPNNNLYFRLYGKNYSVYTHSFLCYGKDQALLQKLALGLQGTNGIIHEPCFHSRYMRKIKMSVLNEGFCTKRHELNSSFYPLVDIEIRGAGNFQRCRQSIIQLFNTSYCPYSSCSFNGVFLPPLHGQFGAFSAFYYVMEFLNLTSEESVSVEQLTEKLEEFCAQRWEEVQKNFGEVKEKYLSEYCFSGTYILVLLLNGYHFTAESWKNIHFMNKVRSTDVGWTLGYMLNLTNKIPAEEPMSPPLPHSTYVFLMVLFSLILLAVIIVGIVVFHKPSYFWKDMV

B1: Ectonucleoside triphosphate diphosphohydrolase 1 (Bos taurus), O18956 (protein)
chain: T1 sequence (O18956 whole entry)

Legend:
Assay type in all cases: tissue-based
[1] = target: T1, Ectonucleoside triphosphate diphosphohydrolase 1; assay: (§1) Tested for inhibition of Nucleoside Triphosphate Diphosphohydrolase (NTPDase) from bovine spleen.
How it was run: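 Bovine spleen particulate fraction. Medium: 8 mM CaCl2, 5 mM tetramisole, 50 mM Tris, 50 mM imidazole, pH 7.6, 37 °C. Started with 1.9 μg enzyme, stopped after 7 min; Pi release read by malachite green. Triplicate.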

[2] = compound: CCCCSc1nc(N)c2ncn([C@@H]3O[C@H](COP(=O)(O)OP(=O)(O)OP(=O)(O)O)[C@@H](O)[C@H]3O)c2n1; assay: as §1
How it was run: (§2)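 Bovine spleen particulate fraction. […] Medium: 8 mM CaCl2, 5 mM tetramisole, 50 mM Tris, 50 mM imidazole, pH 7.6, 37 °C. Started with 1.9 μg enzyme, stopped after 7 min; Pi release read by malachite green. Triplicate.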

[3] = compound: CCCCSc1nc(N)c2ncn(C3O[C@H](COP(=O)(O)OP(=O)(O)O)[C@@H](O)[C@H]3O)c2n1; assay: as §1; how it was run: as §2
[4] = compound: CCCCNc1nc2c(N)ncnc2n1[C@@H]1O[C@H](COP(=O)(O)OP(=O)(O)OP(=O)(O)O)[C@@H](O)[C@H]1O; assay: as §1; how it was run: as §2
[5] = compound: CCCCNc1nc(N)c2ncn([C@@H]3O[C@H](COP(=O)(O)OP(=O)(O)OP(=O)(O)O)[C@@H](O)[C@H]3O)c2n1; assay: as §1; how it was run: as §2
[6] = compound: CCCCOc1nc(N)c2ncn([C@@H]3O[C@H](COP(=O)(O)OP(=O)(O)OP(=O)(O)O)[C@@H](O)[C@H]3O)c2n1; assay: as §1; how it was run: as §2
[7] = compound: CCCCOc1nc2c(N)ncnc2n1[C@@H]1O[C@H](COP(=O)(O)OP(=O)(O)OP(=O)(O)O)[C@@H](O)[C@H]1O; assay: as §1; how it was run: as §2
[8] = compound: Nc1ncnc2c1nc(Br)n2C1O[C@H](COP(=O)(O)OP(=O)(O)OP(=O)(O)O)[C@@H](O)[C@H]1O; assay: as §1; how it was run: as §2
[9] = compound: Nc1ncnc2c1ncn2[C@@H]1O[C@H](COP(=O)(O)OP(=O)(O)O)[C@@H](O)[C@H]1O; assay: as §1; how it was run: as §2
[10] = compound: Nc1ncnc2c1ncn2[C@@H]1O[C@H](COP(=O)(O)OP(=O)(O)OP(=O)(O)O)[C@@H](O)[C@H]1O; assay: as §1; how it was run: as §2
[11] = compound: CCSc1nc2c(N)ncnc2n1[C@@H]1O[C@H](COP(=O)(O)OP(=O)(O)OP(=O)(O)O)[C@@H](O)[C@H]1O; assay: as §1; how it was run: as §2

Molecule	Ki [1] [µM]	Km [2] [µM]	Km [3] [µM]	Km [4] [µM]	Km [5] [µM]	Km [6] [µM]	Km [7] [µM]	Km [8] [µM]	Km [9] [µM]	Km [10] [µM]	Km [11] [µM]
Nc1ncnc2c1nc(SC1CCCCCC1)n2C1O[C@H](COP(=O)(O)OP(=O)(O)OP(=O)(O)O)[C@@H](O)[C@H]1O (stereo partly specified)	31										
B1		36	63	20	32	28	26	22	33	18	12

Reference: ChEMBL document CHEMBL1133102, “Novel inhibitors of nucleoside triphosphate diphosphohydrolases: chemical synthesis and biochemical and pharmacological characterizations” (J Med Chem, 2000)
